For assay [1], the target named is Sigma non-opioid intracellular receptor 1 (Cavia porcellus, UniProt Q60492). The assay is described as follows: Displacement of [3H](+)-pentazocine from sigma 1 receptor in guinea pig brain membrane by liquid scintillation analyzer. Type of assay: cell membranes. An outline of the steps:
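Guinea pig brain membranes (about […] protein) incubated with 3 nM [3H]-pentazocine and at least 6 test concentrations in 50 mM Tris-HCl pH 7.4, 120 min at 37 °C. Filtration through PEI-presoaked GF/B filters, four cold-buffer washes, scintillation counting. Non-specific binding with excess haloperidol. Triplicates; IC50 by non-linear regression, Ki reported.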

The nature of assay [2]: Displacement of radioligand from phencyclidine binding site of NMDA receptor. In a few lines: (§1)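 Competition binding, first screened at two test concentrations. Exact Ki determined only when binding inhibition at the higher concentration was considerable.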
In the next assay the target is Mu-type opioid receptor (Homo sapiens, UniProt P35372). The assay is described as follows: Displacement of radioligand from mu opioid receptor. In a few lines: as §1
Chain of Mu-type opioid receptor (P35372 whole entry): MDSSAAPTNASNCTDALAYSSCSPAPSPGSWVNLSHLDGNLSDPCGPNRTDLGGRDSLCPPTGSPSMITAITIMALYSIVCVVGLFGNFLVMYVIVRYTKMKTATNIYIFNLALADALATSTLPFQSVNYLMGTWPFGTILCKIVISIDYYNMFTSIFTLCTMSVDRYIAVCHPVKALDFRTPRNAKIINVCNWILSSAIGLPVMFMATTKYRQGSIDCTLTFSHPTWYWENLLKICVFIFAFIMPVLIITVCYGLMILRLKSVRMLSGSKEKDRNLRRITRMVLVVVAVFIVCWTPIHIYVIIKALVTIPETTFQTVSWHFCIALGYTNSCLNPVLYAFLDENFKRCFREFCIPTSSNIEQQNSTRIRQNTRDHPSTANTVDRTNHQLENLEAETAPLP
The nature of assay [3]: Displacement of [3H]ditolylguanidine from sigma 2 receptor in rat liver membrane by liquid scintillation analyzer. It is filed as cell membranes. An outline of the steps: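 Rat liver membranes (about […] protein) incubated with 3 nM [3H]-ditolylguanidine plus 100 nM (+)-pentazocine to mask sigma1 sites, with at least 6 test concentrations, in 50 mM Tris-HCl pH 8.0, 120 min at 25 °C. Stopped with ice-cold 10 mM Tris pH 8.0, filtered on PEI-soaked GF/B, washed three times, scintillation counted. […] Triplicates; Ki reported.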

A short description of assay [4]: Selectivity for sigma 1 receptor in guinea pig brain membrane over sigma 2 receptor in rat liver membrane. It is filed as cell membranes.
Assay [5] deals with Kappa-type opioid receptor (Homo sapiens, UniProt P41145). The experiment in a line: Displacement of [3H]U-69593 from kappa opioid receptor. An outline of the steps: as §1
Chain of Kappa-type opioid receptor (P41145 whole entry): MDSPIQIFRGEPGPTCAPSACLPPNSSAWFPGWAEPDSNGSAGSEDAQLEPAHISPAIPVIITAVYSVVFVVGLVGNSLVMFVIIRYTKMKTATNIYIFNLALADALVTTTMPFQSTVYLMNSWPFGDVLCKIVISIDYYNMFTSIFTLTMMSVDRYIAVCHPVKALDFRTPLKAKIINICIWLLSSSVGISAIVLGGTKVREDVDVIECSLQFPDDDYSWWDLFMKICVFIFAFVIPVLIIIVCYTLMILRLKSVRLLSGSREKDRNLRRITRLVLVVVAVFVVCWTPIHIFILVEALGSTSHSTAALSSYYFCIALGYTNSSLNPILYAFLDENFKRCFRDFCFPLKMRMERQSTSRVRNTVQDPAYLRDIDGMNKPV
Background: In a radioligand displacement assay an active substance lowers the binding of a labelled ligand.

The structures appear in SMILES notation. pIC50, pKi: −log10 of the molar value.

Chain of Sigma non-opioid intracellular receptor 1 (Q60492 whole entry): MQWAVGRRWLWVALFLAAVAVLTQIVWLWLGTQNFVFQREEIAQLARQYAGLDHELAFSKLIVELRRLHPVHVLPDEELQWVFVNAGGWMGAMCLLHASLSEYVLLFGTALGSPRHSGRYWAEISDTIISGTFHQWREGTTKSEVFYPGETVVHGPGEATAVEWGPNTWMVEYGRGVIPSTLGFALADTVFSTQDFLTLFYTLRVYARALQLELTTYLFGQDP

As a reminder, the pKi is the negative decadic logarithm of the Ki, by convention in mol/L. Higher therefore signals a low Ki. For orientation: pIC50 means −log10 of the IC50, conventionally taken in molar units. A high value points to a small IC50. Turning to `OC[C@H]1CN(Cc2ccccc2)CCCN1Cc1ccccc1`, the pKi in assay [1] was 8.13; in assay [3] it was 6.43. Moreover, the pIC50 (in assay [2]; at Mu-type opioid receptor; in assay [5]) was < 5.00 throughout. Also, the Ratio Ki in assay [4] amounted to 53.
As for `OC[C@H]1CN(Cc2ccccc2)CCN1Cc1ccccc1`, the pKi was 7.42 in assay [1] and 6.75 in assay [3]. Besides, in assay [4], the Ratio Ki worked out at 5.
`COC(CN1CCCN(Cc2ccccc2)[C@@H](CO)C1)OC`: the values for the pKi in assay [1] and in assay [3] were 6.49 and 5.05, respectively. In addition, the pIC50 (in assay [2]; at Mu-type opioid receptor; in assay [5]) was < 5.00 in each case. Also, the Ratio Ki in assay [4] turned out to be 28.
As to `COC(CN1CCN(Cc2ccccc2)[C@@H](CO)C1)OC`, the pKi in assay [1] and in assay [3] was < 5.00 each time.

Values taken from ChEMBL document CHEMBL1153857, “1,4-Diazepanes derived from (S)-serine--homopiperazines with improved sigma(1) (sigma) receptor affinity and selectivity” (Eur J Med Chem, 2009).
